# Data published in ChEMBL document CHEMBL4052618, “Design, synthesis, SAR discussion, in vitro and in vivo evaluation of novel selective EGFR modulator to inhibit L858R/T790M double mutants” (Eur J Med Chem, 2017).
# Tests used:
# [1] = molecular target: Epidermal growth factor receptor (Homo sapiens, UniProt P00533); assay: Inhibition of human recombinant cytoplasmic GST-tagged EGFR (668 to 1210 residues) expressed in baculovirus using TK-substrate-biotin preincubated for 15 mins followed by substrate addition measured after 60 mins by FRET-based Z'-Lyte assay; settings: read-out: IC50
# Epidermal growth factor receptor, sequence (P00533 whole entry, the tested form may be a part): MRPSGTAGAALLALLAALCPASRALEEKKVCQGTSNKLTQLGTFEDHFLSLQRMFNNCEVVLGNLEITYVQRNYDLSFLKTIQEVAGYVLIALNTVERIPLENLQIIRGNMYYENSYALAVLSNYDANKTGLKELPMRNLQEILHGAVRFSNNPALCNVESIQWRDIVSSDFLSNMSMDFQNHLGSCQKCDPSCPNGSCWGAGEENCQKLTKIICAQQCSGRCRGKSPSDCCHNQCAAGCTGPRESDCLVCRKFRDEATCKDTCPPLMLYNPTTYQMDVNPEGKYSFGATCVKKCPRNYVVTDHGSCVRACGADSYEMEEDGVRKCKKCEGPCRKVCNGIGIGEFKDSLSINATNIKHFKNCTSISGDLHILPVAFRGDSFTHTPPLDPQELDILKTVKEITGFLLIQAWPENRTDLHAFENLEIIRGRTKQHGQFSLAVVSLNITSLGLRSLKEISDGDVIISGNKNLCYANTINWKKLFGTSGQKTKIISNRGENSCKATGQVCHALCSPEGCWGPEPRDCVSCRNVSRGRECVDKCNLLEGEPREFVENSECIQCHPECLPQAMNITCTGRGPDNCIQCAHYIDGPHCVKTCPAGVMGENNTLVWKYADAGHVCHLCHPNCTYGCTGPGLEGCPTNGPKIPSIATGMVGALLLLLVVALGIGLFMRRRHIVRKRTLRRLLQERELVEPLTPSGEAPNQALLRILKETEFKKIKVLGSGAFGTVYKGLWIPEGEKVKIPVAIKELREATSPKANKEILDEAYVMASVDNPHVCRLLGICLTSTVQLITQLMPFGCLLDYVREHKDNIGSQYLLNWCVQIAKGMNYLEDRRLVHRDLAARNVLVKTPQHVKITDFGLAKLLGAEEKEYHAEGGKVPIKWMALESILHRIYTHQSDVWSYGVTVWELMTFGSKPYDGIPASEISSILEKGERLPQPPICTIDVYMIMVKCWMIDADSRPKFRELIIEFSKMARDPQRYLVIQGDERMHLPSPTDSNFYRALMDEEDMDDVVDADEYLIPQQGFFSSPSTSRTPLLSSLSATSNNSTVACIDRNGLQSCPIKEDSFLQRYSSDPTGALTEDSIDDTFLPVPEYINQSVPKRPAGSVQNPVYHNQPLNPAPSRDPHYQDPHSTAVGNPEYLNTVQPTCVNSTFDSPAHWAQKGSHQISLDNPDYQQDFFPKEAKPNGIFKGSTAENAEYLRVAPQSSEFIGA
# NCI-H1975 = assay: In vivo anti tumor activity against human NCI-H1975 cells xenografted in nude C.B-17 SCID mouse model assessed as relative tumor volume at 5 mg/kg, ig for 18 days measured twice a week relative to control; format: functional
# Summary of the method: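 C.B-17 SCID mice received s.c. inoculation of 5 × 10^6 H1975 cells. At 100-150 mm3 they were randomized (n = 9 per group) and dosed intragastrically once daily for 18 days, with PBS as the control. Tumors were measured by caliper twice weekly, with V = length × width²/2. RTV = V/V0, and T/C% = treated mean RTV / control mean RTV × 100.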
# [2] = molecular target: Tyrosine-protein kinase Fes/Fps (Homo sapiens) (UniProt P07332); assay: Inhibition of FES (FPS) (unknown origin) at 1 uM relative to control
# [3] = molecular target: Fibroblast growth factor receptor 1 (Homo sapiens) (UniProt P11362); assay: Inhibition of FGFR1 (unknown origin) at 1 uM relative to control
# Fibroblast growth factor receptor 1 (Homo sapiens), sequence (P11362 22-822 limits assumed): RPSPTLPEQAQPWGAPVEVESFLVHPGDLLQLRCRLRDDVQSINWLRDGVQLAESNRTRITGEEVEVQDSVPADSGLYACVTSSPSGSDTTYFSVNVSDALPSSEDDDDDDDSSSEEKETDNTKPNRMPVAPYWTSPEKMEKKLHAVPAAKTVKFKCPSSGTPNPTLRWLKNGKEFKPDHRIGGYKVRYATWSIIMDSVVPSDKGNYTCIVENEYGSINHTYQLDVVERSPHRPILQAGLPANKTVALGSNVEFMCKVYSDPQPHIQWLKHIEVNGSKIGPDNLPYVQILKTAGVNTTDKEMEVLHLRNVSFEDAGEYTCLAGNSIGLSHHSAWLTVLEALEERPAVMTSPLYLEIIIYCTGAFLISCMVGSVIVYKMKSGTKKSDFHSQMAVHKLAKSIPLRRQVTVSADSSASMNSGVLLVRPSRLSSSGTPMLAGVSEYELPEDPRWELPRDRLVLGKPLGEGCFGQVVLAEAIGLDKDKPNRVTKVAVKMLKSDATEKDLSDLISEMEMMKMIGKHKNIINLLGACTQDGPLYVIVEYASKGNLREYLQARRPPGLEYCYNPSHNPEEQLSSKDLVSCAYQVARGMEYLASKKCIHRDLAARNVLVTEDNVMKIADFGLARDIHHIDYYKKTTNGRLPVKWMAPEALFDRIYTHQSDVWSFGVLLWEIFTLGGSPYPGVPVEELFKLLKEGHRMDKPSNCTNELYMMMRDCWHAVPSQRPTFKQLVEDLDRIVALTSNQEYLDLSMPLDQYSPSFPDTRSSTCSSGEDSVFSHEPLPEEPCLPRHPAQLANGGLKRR
# [4] = molecular target: Leucine-rich repeat serine/threonine-protein kinase 2 (Homo sapiens) (UniProt Q5S007); assay: Inhibition of LRRK2 (unknown origin) at 1 uM relative to control
# Leucine-rich repeat serine/threonine-protein kinase 2 (Homo sapiens), sequence (Q5S007 whole entry): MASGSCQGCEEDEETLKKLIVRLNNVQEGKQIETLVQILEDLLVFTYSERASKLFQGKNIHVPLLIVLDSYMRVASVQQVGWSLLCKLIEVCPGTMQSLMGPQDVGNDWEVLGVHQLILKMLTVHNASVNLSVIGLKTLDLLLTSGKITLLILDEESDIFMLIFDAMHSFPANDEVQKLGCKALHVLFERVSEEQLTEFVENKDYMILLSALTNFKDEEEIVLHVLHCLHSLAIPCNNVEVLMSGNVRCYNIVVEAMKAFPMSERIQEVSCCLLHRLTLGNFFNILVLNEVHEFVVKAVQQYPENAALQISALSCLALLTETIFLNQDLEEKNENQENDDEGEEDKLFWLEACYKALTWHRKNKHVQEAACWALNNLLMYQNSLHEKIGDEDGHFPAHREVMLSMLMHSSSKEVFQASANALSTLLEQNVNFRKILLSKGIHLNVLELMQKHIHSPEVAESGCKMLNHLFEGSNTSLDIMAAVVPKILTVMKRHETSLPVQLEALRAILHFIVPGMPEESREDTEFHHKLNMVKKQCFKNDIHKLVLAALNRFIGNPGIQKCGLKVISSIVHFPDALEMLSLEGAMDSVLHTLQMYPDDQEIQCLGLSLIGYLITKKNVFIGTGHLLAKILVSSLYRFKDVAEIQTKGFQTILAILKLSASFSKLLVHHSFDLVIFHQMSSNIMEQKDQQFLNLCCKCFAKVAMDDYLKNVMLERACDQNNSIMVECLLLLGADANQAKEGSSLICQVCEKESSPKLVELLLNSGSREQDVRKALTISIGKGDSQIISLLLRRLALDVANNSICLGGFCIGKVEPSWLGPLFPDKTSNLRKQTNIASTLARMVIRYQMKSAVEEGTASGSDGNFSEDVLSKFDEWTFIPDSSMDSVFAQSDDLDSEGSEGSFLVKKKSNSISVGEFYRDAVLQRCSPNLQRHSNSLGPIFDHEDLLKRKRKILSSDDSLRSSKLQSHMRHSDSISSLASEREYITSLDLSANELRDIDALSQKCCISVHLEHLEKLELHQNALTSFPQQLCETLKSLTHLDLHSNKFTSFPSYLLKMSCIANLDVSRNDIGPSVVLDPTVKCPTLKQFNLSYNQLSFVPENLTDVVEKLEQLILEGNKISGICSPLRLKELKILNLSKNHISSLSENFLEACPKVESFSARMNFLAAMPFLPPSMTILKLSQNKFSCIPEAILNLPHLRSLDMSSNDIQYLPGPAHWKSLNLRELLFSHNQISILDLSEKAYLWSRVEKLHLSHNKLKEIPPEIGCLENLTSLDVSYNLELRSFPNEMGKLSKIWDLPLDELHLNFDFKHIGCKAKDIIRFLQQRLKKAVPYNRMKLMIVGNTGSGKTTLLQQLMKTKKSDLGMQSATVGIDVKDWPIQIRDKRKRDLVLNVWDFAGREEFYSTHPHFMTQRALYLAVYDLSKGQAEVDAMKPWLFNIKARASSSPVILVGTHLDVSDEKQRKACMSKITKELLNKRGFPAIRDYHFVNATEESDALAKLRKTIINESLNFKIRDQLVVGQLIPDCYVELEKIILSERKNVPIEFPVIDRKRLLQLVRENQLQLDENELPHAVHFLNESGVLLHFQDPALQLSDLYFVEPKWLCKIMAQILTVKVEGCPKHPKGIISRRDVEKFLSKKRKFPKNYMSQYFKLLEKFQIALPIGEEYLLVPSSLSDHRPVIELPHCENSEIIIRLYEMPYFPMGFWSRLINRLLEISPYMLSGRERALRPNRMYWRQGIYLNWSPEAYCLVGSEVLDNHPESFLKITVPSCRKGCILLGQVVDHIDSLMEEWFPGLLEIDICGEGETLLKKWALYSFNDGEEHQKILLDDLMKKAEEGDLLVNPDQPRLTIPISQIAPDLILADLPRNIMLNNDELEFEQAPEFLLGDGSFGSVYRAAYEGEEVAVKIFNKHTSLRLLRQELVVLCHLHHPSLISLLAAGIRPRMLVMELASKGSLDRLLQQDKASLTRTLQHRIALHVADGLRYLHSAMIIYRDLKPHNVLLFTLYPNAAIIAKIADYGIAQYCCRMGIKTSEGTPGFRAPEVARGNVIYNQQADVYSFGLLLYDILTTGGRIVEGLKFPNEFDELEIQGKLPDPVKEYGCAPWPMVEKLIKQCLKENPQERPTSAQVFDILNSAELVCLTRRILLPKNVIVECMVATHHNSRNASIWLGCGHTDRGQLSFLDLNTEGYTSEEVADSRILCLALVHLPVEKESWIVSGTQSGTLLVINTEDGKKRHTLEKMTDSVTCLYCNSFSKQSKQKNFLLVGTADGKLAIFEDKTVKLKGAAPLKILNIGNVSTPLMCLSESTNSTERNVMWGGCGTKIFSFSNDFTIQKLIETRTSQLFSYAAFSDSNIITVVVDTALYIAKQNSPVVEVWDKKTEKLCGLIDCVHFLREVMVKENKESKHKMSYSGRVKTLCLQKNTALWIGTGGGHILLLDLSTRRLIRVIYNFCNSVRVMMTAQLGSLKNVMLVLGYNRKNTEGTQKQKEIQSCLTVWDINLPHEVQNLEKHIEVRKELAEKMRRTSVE
smiles,measurement,setting,value
C=CC(=O)Nc1cc(Nc2nccc(-c3cn4c5c(cccc35)CCC4)n2)c(OC)cc1N(C)CCN(C)C,IC50,[1],21.6 nM
same,T/C,NCI-H1975,56.4%
same,inhibition,[2],42%
same,inhibition,[3],7%
same,inhibition,[4],90%
